Values without a mark were called inactive.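 The calls were made as follows: active = compounds lowering the uptake signal whose fitted half-maximal concentration is at most twice their top valid dose; inconclusive = flat curve between 30% and 70% signal loss, or poor fit; inactive = opposite direction, flat near zero, or potency beyond limit.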
Test: DiI-HDL uptake inhibition in parental ldlA7 cells, dose response, counter-screen for SR-BI HDL uptake inhibitor project, cell-based, CHO ldlA7, fluorescence, dry powder, set 2 (AID 624007)
Settings: 3 h, at 35000 nM
How it was run: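 Material: ldlA7 CHO cells without LDL receptor, no mSR-BI overexpression | Reagent: DiI-labelled HDL, 10 µg/mL final | Doses: Test compounds delivered by pin transfer | Schedule: 3 h exposure at 37 °C | Technique: DiI fluorescence, bottom read, Ex 550/Em 595 nm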

Row | SMILES | DiI-HDL uptake signal change vs neutral control (%), lower = more inhibition [%]
1 | C=CCOC(=O)N(C)C[C@@H]1Oc2ccc(N)cc2C(=O)N([C@H](C)CO[Si](C)(C)C(C)(C)C)C[C@H]1C | 4.25
2 | C=CCOC(=O)N(C)C[C@@H]1Oc2ccc(NC(=O)NC(C)C)cc2C(=O)N([C@H](C)CO[Si](C)(C)C(C)(C)C)C[C@H]1C | 18.2
3 | CC(C)NC(=O)Nc1ccc2c(c1)C(=O)N([C@@H](C)CO)C[C@@H](C)[C@H](CN(C)S(=O)(=O)c1ccc(Cl)cc1)O2 | -2.49
4 | C=CCOC(=O)N(C)C[C@@H]1Oc2ccc(NC(=O)OCC3c4ccccc4-c4ccccc43)cc2C(=O)N([C@H](C)CO)C[C@H]1C | 18.3
